# Source: PubChem
# PMI act satM6P: increases human PMI activity with near-saturating mannose 6-phosphate. P34949. AID 1216. coupled PMI enzyme assay, resazurin fluorescence, 20 min; stronger effect = higher value; 1 = untreated enzyme, 0 = substrate-free blank. actives 0.34% (n = 190,000). activation factor at 20 µM;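 active = activation factor of 2 or more at 20 µM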
# Target sequence (P34949 whole entry, looked up): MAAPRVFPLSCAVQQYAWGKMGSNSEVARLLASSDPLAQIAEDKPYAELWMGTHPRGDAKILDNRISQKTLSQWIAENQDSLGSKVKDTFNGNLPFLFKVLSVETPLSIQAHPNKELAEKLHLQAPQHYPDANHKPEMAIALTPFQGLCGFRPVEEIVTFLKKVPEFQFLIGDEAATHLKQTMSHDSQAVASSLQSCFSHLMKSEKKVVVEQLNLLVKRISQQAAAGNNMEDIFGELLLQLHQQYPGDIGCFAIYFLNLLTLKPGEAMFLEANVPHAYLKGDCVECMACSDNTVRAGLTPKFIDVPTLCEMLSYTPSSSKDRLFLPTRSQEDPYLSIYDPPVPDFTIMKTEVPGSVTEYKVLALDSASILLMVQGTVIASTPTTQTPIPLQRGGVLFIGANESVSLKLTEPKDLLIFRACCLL
#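 Test system – human PMI in coupled enzyme assay · Timing – 20 min incubation at room temperature · Detection – Diaphorase-driven resazurin-to-resorufin fluorescence, excitation 544, emission 590 nm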
# PMI act: increases human mannose-6-phosphate isomerase activity. P34949. purified human PMI, coupled resazurin fluorescence, 20 min; stronger effect = higher value; 1 = vehicle control, 0 substrate-free wells. activation factor at 20 µM. actives 0.005% (n = 190,000). AID 1214;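 active = activation factor of 2 or more at 20 µM, relative to plate controls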
# bCat KO growth: beta-catenin-lacking colon tumor cell growth suppression. viability, % at 10 µM. actives 1.5% (n = 140,000). HCT116 beta-catenin knockout viability, CellTiter-Glo, 60 h; stronger effect = lower value;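 active = viability at or under a set limit, the compound median less 4 SD, cut at about 6% in these data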;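 note: 0% = Hyamine 1622 control at 20 µM and 100% = untreated cell control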
# Lmaj promast: Leishmania major promastigote growth inhibition. inhibition, % at 10 µM. AID 1063. Leishmania major promastigotes, resazurin fluorescence viability. actives 9% (n = 200,000); in the data active = inhibition above about 50%;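 note: promastigotes grown with compound for 44 hours at 28 °C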
# PTEN del growth: growth suppressors of cells with PTEN tumor suppressor deletion | AID 827 | viability, % at 10 µM | actives 1.2% (n = 140,000) | HCT116 PTEN-null viability, CellTiter-Glo, 60 h; stronger effect = lower value;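 active = viability at or below a set limit, 4 SD under the median of all tested compounds, cut at about 3.7% in these data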;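 note: PTEN knockout HCT116 line with beta catenin targeted HCT116 as companion control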
# * hit, by the source's call; nt = no result given. The list is not random: actives were taken first. Their share in the collection is about 9.6%.
SMILES,PMI act satM6P,PMI act,bCat KO growth,Lmaj promast,PTEN del growth
O=C1NC(=O)C(CCc2ccncc2)(Cc2ccc3c(c2)OCO3)C(=O)N1CCc1ccccc1 (stereo unspecified),0.9,0.9,95,100*,83
CN1C(=O)N(C)C(=O)C(CCc2ccncc2)(Cc2ccc3c(c2)OCO3)C1=O,1,1,93,65*,87
CC(C)c1ccc(N2C(=O)NC(=O)/C(=C/C=C/c3ccco3)C2=O)cc1,1.4,1.3,16,94*,9
Cn1cc(C(=O)N2CCCCC2)c2ccccc21,1.1,1.2,nt,0,nt
CCCCn1c(=O)c(C=Nc2cc([N+](=O)[O-])ccc2OC)c(O)n(CCCCl)c1=O,1.7,1.3,85,-2,81
Cc1ccccc1CCNCc1ccc(Br)cc1,1,1,90,15,92
CCN1C(=O)C(=Cc2cc(C)n(C3CC3)c2C)C(=O)N(CC)C1=S,0.4,0.4,92,-2,90
Cc1nc2ccc(Cl)cc2c(-c2ccccc2)c1C(=O)O,1.1,1.1,94,-6,88
O=C1NC(=O)C(CCc2ccncc2)(CCc2ccncc2)C(=O)N1CCc1ccccc1,0.9,0.9,nt,0,nt
Cc1cccc(N2C(=O)NC(=O)/C(=C\c3cc(C)n(-c4sc5c(c4C#N)CCCC5)c3C)C2=O)c1C,1,0.9,83,-3,69
CC1(C)C2CC=C(CN3CCOCC3)C1C2 (stereo unspecified),0.9,0.9,93,64*,111
CCC(=NCCCN1CCOCC1)c1c(O)n(Cc2ccccc2)c(=O)[nH]c1=O,0.9,0.9,100,2,90
CCOC(=O)c1c(-n2c(C)cc(C=C3C(=O)NC(=O)NC3=O)c2C)sc2c1CCCC2,1.1,1.1,46,84*,47
CC(C)CCNC(=O)c1c(N)n(CC2CCCO2)c2nc3ccccc3nc12 (stereo unspecified),0.8,0.8,74,11,63
COc1cc2c(cc1OC)-c1c(OC)c(OC)c(OC)c3ccnc(c13)C2=O,0.5,0.8,15,78*,8
CCCCN1C(=O)/C(=C/C=C/c2ccco2)C(=O)NC1=S,1.9,1.7,79,9,73
COc1ccc(N2CCN(C(CNC(=O)Oc3ccccc3)c3cccnc3)CC2)cc1 (stereo unspecified),0.9,0.9,87,92*,83
Cc1ccccc1-n1c(O)c(/C=N/N2CCOCC2)c(=O)[nH]c1=S,0.4,0.7,71,-3,86
O=C(CN1CCCCC1)c1cccc(Br)c1,1.4,1.5,93,-10,99
C[C@]12CC(=CO)C(=O)C[C@@H]1CC[C@@H]1[C@@H]2CC[C@@]2(C)[C@H]1CC[C@]2(C)O,1.3,1.2,nt,nt,nt
O=C(NCC(c1cccnc1)N1CCN(c2ccccc2F)CC1)Oc1ccccc1 (stereo unspecified),1,0.9,86,97*,96
CC1=CC(=C2C(=O)NC(=S)NC2=O)C=C(C(F)(F)F)N1Cc1ccccc1,2*,1.7,nt,8,nt
O=C(CN1CCCCC1)c1ccccc1F,2.3*,1.6,nt,-3,nt
O=c1c2ccccc2nc(/C=C/c2ccc([N+](=O)[O-])o2)n1-c1ccc(O)cc1,1.1,1.2,nt,99*,nt
Cc1ccc(C(C)C)c(OCC(=O)N2CCN(Cc3nc4cc([N+](=O)[O-])ccc4n3C)CC2)c1,0.8,0.9,53,97*,33
SMILES,PMI act satM6P,PMI act,bCat KO growth,Lmaj promast,PTEN del growth
Cc1ccnc(-n2c(-c3ccco3)nc3ccccc3c2=O)c1,0.8,0.9,93,0,106
O=C(CN1CCCCC1)c1ccccc1Cl,2*,1.7,96,25,105
CCC(C)NC(=O)c1c(N)n(CC2CCCO2)c2nc3ccccc3nc12 (stereo unspecified),0.4,0.6,67,67*,65
Cc1ccc(N2C(=O)NC(=O)/C(=C/C=C/c3ccco3)C2=O)cc1,1.2,1.1,18,83*,10
CN1CCC(O)(c2ccc(Cl)cc2)C(C(=O)c2ccc(Cl)cc2)C1 (stereo unspecified),0.7,0.7,nt,86*,nt
CCC(C)NC(=O)c1c(N)n(Cc2ccc3c(c2)OCO3)c2nc3ccccc3nc12 (stereo unspecified),0.4,0.6,1.4*,65*,1.4*
OC1CCCCC1N1CCC(c2ccccc2)CC1 (stereo unspecified),1,1,92,-2,93
CCN1C(=O)C(=Cc2ccc(C)s2)C(=O)N(CC)C1=S,0.7,0.7,32,84*,6
COCCN1Cc2cc(=O)n3c([nH]c4ccccc43)c2C1=N,0.9,1,nt,8,nt
CC(=NCCCN1CCOCC1)c1c(O)n(Cc2ccccc2)c(=O)[nH]c1=O,1.2,1,96,90*,96
CC(C)Sc1nnc([C@@H](N)Cc2ccccc2)o1,1.1,1,98,-4,97
COc1ccc(-n2c(O)c(C=Nc3c(C)n(C)n(-c4ccccc4)c3=O)c(=O)[nH]c2=O)cc1,0.9,1,83,0,97
CS(=O)(=O)Nc1ccc(Cc2noc(-c3ccc4[nH]cc(CCN)c4c3)n2)cc1,1,0.9,nt,nt,nt
Cc1ccccc1C(O)(Cc1ccccc1)C1CN2CCC1CC2 (stereo unspecified),1.1,1.1,1.1*,98*,0.3*
CN1C2CCC1/C(=C/c1ccccn1)C(=O)/C2=C\c1ccccn1,1,1.1,1.8*,100*,1.8*
CCCCCSc1cc(OC)c(CCN(C)C)cc1OC,1.1,1.1,63,100*,62
COc1ccc(/C=C2\C(=N\O)C3CCN2CC3)cc1,1.2,1.2,95,-5,96
CCn1c(O)c(/C=N/NC(=O)c2ccncc2)c(=O)[nH]c1=S,1.2,1,92,99*,103
COc1ccc2[nH]cc(CCN(C)C)c2c1,1,1,nt,-2,nt
COc1ccc(OC)c(N2C(=O)NC(=O)/C(=C\c3ccc([N+](=O)[O-])s3)C2=O)c1,1.5,1.4,nt,100*,nt
Nc1c2c(nc3sc4c(c13)CCCCC4)CCCC2,1.1,1,3.4*,93*,7
O=C1NC(=O)C(CCc2ccncc2)(CCc2ccncc2)C(=O)N1CCc1ccc(F)cc1,1,1,nt,9,nt
CC1=CC(=C2C(=O)NC(=O)NC2=O)C=C(C(F)(F)F)N1Cc1ccccc1,1.1,1,nt,2,nt
Cc1cc(C)cc(N2C(=O)NC(=O)/C(=C\C=C\c3ccco3)C2=O)c1,1.2,1.2,30,99*,39
Cc1cccc(-n2c(/C=C/c3ccc([N+](=O)[O-])o3)nc3ccccc3c2=O)c1,1.2,1.2,0.8*,88*,0.6*
CNC(=O)Oc1ccc2c(c1)C(=O)c1ccccc1CO2,0.9,0.9,88,1,88
CC(C)NS(=O)(=O)c1ccc(OCC(=O)N2CCN(Cc3ccccc3)CC2)c(Cl)c1,1,1,75,10,80
Fc1ccccc1N1CCN(Cc2c(F)cccc2F)CC1,1,0.8,91,0,93
